The list is not random: actives were taken first. Their share in the collection is about 1.7%.
HNF4A DNA FP = change in binding of human HNF4A to DNA, primary screen, biochemical, fluorescence polarization, FITC-DNA | Hepatocyte nuclear factor 4-alpha (Homo sapiens), P41235 | 1 h | activity change, % at 10 µM | 360,000 tested, 0.3% active | AID 1224865, 2016; in the data active = activity change above about 30%, passing the limit was not always enough
Rpn11 block = Rpn11 (PSMD14) deubiquitinase inhibitors, primary screen, biochemical, fluorescence polarization, uHTS | 26S proteasome non-ATPase regulatory subunit 14 (Homo sapiens), O00487 | human 26S proteasome, Ub4-pepOG fluorescence polarization; 20S core pre-blocked with epoxomicin | inhibition, % at 20 µM | 360,000 tested, 0.59% active | AID 588493, 2011;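 active = inhibition at 20 µM, scaled to each plate's controls, above about 33%, limit read from the data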
IDE inh = human IDE inhibitors in live cells, primary screen, fluorescence polarization, HEK cells, FAbetaB substrate | Insulin-degrading enzyme (Homo sapiens), P14735 | FAbetaB cleavage | inhibition, % at 5.59 µM | 320,000 tested, 0.41% active | AID 434962, 2010;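 active = percent inhibition above the average of all tested compounds plus 3 SD, set per screening campaign, cut at about 16% in these data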;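 note: IDE supplied by intact live HEK cells; FP after avidin binding of uncleaved biotin substrate so inhibition keeps polarization high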
CSN inh = inhibitors of CSN-mediated cullin deneddylation, primary screen, biochemical, fluorescence polarization, uHTS. AID 651999, 2013. COP9 signalosome complex subunit 5 (Homo sapiens), Q92905. inhibition, % at 12.5 µM. Purified CSN, SCF-Nedd8-OG deneddylation. 360,000 tested, 0.38% active;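 active = pattern-corrected inhibition above about 35%, with an unprinted fluorescence ratio check between 0.5 and 1.5, limit read from the data, passing the limit was not always enough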
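Assay system: Purified human Csn5 enzyme expressed in HEK293T cells | Amount: Enzyme 0.24 nM | Measured by: Fluorescence polarization readout | Medium: Tris/NaCl/DTT buffer, pH 7.5 | Compound dosing: One concentration, 12.5 µM, 0.25% DMSO | Times: 90 min incubation of compound, enzyme and substrate at room temperature | Control set: no-enzyme wells high, enzyme-with-substrate wells low | Read-out: % inhibition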
IDE act = human IDE activators in live cells, primary screen, fluorescence polarization, HEK cells, FAbeta-B substrate; FAbeta-B cleavage; 0% vehicle, 100% cell-free pure enzyme wells; activation, % at 5.96 µM; 340,000 tested, 0.073% active;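 active = activation above the mean of all tested compounds plus 3 SD, set per screening campaign, cut at about 17% in these data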
TPT1 inh = Candida albicans TPT1 enzyme inhibitors, primary screen, biochemical, fluorescence polarization | tRNA 2'-phosphotransferase TPT1 (Candida albicans SC5314) | recombinant caTPT1, FP RNA substrate dephosphorylation | inhibition, % at 5 µM | 300,000 tested, 0.81% active | AID 1962, 2009;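 active = inhibition above the mean of all tested compounds plus 3 SD, set per screening campaign, cut at about 24% in these data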
TPT1 inh confirm = Candida albicans TPT1 inhibitors, confirmation, biochemical, fluorescence polarization, triplicate; recombinant caTPT1, RNase T1 coupled; inhibition, % at 5 µM; shares compounds with TPT1 inh; 2,400 tested, 74% active;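 active = inhibition above the primary screen limit, the mean inhibition of all tested compounds plus 3 SD, cut at about 25% in these data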
RNase T1 counter = RNase T1 inhibitors, counter-screen for TPT1 inhibitor project, biochemical, fluorescence polarization; shares compounds with TPT1 inh; RNase T1 cleavage, 1536-well; AID 2153, 2009; 2,400 tested, 83% active; inhibition, % at 5 µM;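 active = inhibition above the solvent-only control well mean plus 3 SD, limit set per screening run, cut at about 23% in these data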;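 note: inhibitors block cleavage so intact labeled substrate keeps polarization high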
Rpn11 confirm = Rpn11 (PSMD14) deubiquitinase inhibitors, confirmation, biochemical, fluorescence polarization, single concentration; 1,900 tested, 29% active; purified human 26S proteasome, Ub4-pepOG fluorescence polarization; proteasome pretreated with epoxomicin; AID 602318, 2012; shares compounds with Rpn11 block; inhibition, % at 20 µM
MMP-2 counter-1 = MMP-2 enzyme inhibition, confirmation, counter-screen for RPN11 inhibitor project, biochemical, fluorescence, single concentration; shares compounds with Rpn11 block; recombinant MMP-2, FRET peptide cleavage fluorescence; inhibition, % at 20 µM; 1,900 tested, 4% active; AID 602330, 2012;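 note: human MMP-2 activated beforehand with APMA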
Thrombin inh = bovine thrombin protease inhibition, confirmation, counter-screen for Rpn11 inhibitor project, biochemical, fluorescence polarization, single concentration; shares compounds with Rpn11 block; bovine thrombin cleavage of Ub4-pepOG; inhibition, % at 20 µM; 1,900 tested, 13% active; AID 602333, 2012;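 active = mean inhibition at least 40% at 20 µM, or signal 3 deviations below plate average, so some actives read negative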
CSN5 deneddyl = Csn5 deneddylation inhibitors, confirmation, biochemical, fluorescence polarization, single concentration, SCF-Nedd8OG substrate; shares compounds with CSN inh; Csn5 deneddylation of SCF-Nedd8OG, 90 min; inhibition, % at 16.6 µM; 540 tested, 62% active; in the data active = inhibition above about 50%
MMP-2 counter-2 = MMP-2 protease inhibition counter-screen, confirmation, counter-screen for CSN deneddylation inhibitor project, biochemical, fluorescence, single concentration | shares compounds with CSN inh | recombinant MMP-2, FRET substrate fluorescence, 60 min | inhibition, % at 16.6 µM | 540 tested, 33% active;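 active = corrected plate-normalized z-score of 5 or more, or -5 or less, or inhibition of 15% or more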
Thrombin counter = thrombin (bovine) inhibition, counter-screen for CSN hits. inhibition, % at 16.6 µM. AID 720656. 540 tested, 49% active. bovine thrombin cleavage of Ub4-pepOG, fluorescence polarization. shares compounds with CSN inh;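 active = inhibition at or above a set limit, with a fluorescence interference ratio between 0.5 and a set maximum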
A number is an active result. Cut-off read from the data, not from the text of the source, unless noted: active = inhibition above about 40%; inactive = the rest.

Screening CCN1/C(=C/c2ccc3cccc(C)c3[n+]2CC)Sc2ccccc21 returned HNF4A DNA FP 107, Rpn11 block 75, IDE inh 53, CSN inh 54, IDE act inactive, TPT1 inh 60, TPT1 inh confirm 66, RNase T1 counter 76, CSN5 deneddyl inactive, MMP-2 counter-2 inactive and Thrombin counter inactive.
Screening Cc1ccc(C2NC(=O)c3c(sc4c3CCN(C)C4)N2)o1 (stereo not given) returned HNF4A DNA FP inactive, Rpn11 block inactive, IDE inh inactive, CSN inh inactive, IDE act inactive and TPT1 inh inactive.
Screening COc1ccccc1NC(=O)Nc1nc(CC(=O)Nc2cccc(F)c2)cs1 returned HNF4A DNA FP inactive, Rpn11 block inactive, IDE inh inactive, CSN inh inactive, IDE act inactive and TPT1 inh inactive.
O=C(Cc1ccccc1)Nc1cccc(-c2nc3ncccc3o2)c1 was read as HNF4A DNA FP inactive, Rpn11 block inactive, IDE inh inactive, CSN inh inactive, IDE act inactive and TPT1 inh inactive.
`COc1ccc(/C=C2\C(=O)NC(=S)N2C(=O)c2ccc(C)cc2)cc1` gave HNF4A DNA FP inactive, Rpn11 block 64, IDE inh inactive, CSN inh 48, IDE act inactive, TPT1 inh 49, TPT1 inh confirm 66, RNase T1 counter 78, Rpn11 confirm 107, MMP-2 counter-1 inactive, Thrombin inh 56, CSN5 deneddyl inactive, MMP-2 counter-2 inactive and Thrombin counter 37.
C=CCSC1=N/C(=C\C=C\c2ccco2)C(=O)S1 was read as HNF4A DNA FP inactive, Rpn11 block inactive, IDE inh inactive, CSN inh 57, IDE act inactive, TPT1 inh 29, TPT1 inh confirm 28, RNase T1 counter 38, CSN5 deneddyl 68, MMP-2 counter-2 30 and Thrombin counter inactive.
`O=[N+]([O-])c1ccc(N/N=C/c2c[nH]c3ccccc23)cc1` gave HNF4A DNA FP 78, Rpn11 block 115, IDE inh inactive, CSN inh 57, IDE act inactive, TPT1 inh 125, TPT1 inh confirm 106, RNase T1 counter 109, Rpn11 confirm 84, MMP-2 counter-1 inactive, Thrombin inh 59, CSN5 deneddyl 56, MMP-2 counter-2 inactive and Thrombin counter 57.
Screening CN(C)c1ncnc2c1ncn2[C@H]1CN(Cc2ccc(-c3ccccc3)cc2)C[C@@H](CO)O1 returned HNF4A DNA FP inactive, Rpn11 block inactive and CSN inh inactive.
Screening C[C@H]1CN([C@@H](C)CO)C(=O)CCCn2nncc2CO[C@H]1CN(C)S(=O)(=O)c1cccs1 returned HNF4A DNA FP inactive, Rpn11 block inactive and CSN inh inactive.
`CCNC(=O)C1(C)CCN(C(=O)c2cccc(C#N)c2)C1` (stereo not given) gave HNF4A DNA FP inactive, Rpn11 block inactive and CSN inh inactive.
For COc1ccc(N=Cc2c(O)c3ccccc3n2C(C)=O)cc1 the results were HNF4A DNA FP 97, IDE inh inactive, CSN inh 61, IDE act inactive, TPT1 inh 122, TPT1 inh confirm 131, RNase T1 counter 128, CSN5 deneddyl 50, MMP-2 counter-2 inactive and Thrombin counter 56.
`O=C(NC1CCCCC1)C1c2ccccc2OCC(=O)N1CCc1ccccc1` (stereo not given) gave HNF4A DNA FP inactive and CSN inh inactive.
Cc1cccc(C)c1N=Cc1c(O)n(-c2nccs2)c(=O)c2ccccc12 was read as HNF4A DNA FP inactive, Rpn11 block inactive, IDE inh inactive, CSN inh inactive, IDE act inactive and TPT1 inh inactive.
For CC(=O)Nc1ccc(CN2C(=O)C(C)(C)ON=C2c2ccc(NC(C)=O)cc2)cc1 the results were HNF4A DNA FP inactive, Rpn11 block inactive and CSN inh inactive.
